Measurements gathered from unrelated publications.
Each line is one published result; the experiments were not run side by side.

SMILES | cell line | observed | action | method | time | notes | IC50
COc1cc(NC(=O)c2ccc(C#N)cc2)ccc1S(N)(=O)=O | RAW264.7 | cell growth or viability |  | MTT | 48 h |  | > 100 µM
COc1ccc(NC(=O)C2=C(C)NC(C)=C(C(=O)Nc3ccc(OC)cc3OC)C2c2ccc(O)cc2)c(OC)c1 | Vero | cell growth or viability |  | MTT |  |  | 70.3 µM
C=C(F)C(=O)N1CCN(c2nc(OC[C@@H]3CCCN3C)nc3c2CCN(c2cccc4cccc(Cl)c24)C3)C[C@@H]1CC#N | Lu-65 | cell growth or viability |  | ATP luminescence |  | 3D culture | 0.00188 µM
CC(C)c1ccccc1[C@@H]1CCCN1C1CC2(CCN(c3ccc(C(=O)NS(=O)(=O)c4ccc(NC[C@H]5CC[C@](C)(O)CC5)c([N+](=O)[O-])c4)c(Oc4cnc5[nH]ccc5c4)c3)CC2)C1 | Maver1 | cell growth or viability |  | ATP luminescence | 48 h |  | 0.00096 µM
CCNCCCn1c2c(c3cc(OC)c(OC)cc3c1=O)C(=O)c1cc3c(nc1-2)OCO3 | HL-60 | cell growth or viability |  | MTS | 72 h |  | 0.27 µM
C#CCOc1ccc(/C=C/c2cc(OC)cc(OC)c2-c2cnnn2C(=O)NCC)cc1 | RAW264.7 | NO release | inhibitor | Griess | 24 h | LPS-stimulated | 10.6 µM
COc1ccc(NC(=O)C2=C(C)NC(C)=C(C(=O)Nc3ccc(OC)cc3OC)C2c2ccccc2)c(OC)c1 | Vero | cell growth or viability |  | MTT |  |  | 86.5 µM
COc1cc2c(NC3CCN(CCCC(=O)NCCCCCCCCCCCC(=O)N[C@H](C(=O)N4C[C@H](O)C[C@H]4C(=O)NCc4ccc(-c5scnc5C)cc4)C(C)(C)C)CC3)nc(N3CCC(F)(F)CC3)nc2cc1OCCCN1CCCC1 | 22Rv1 | cell growth or viability |  | CCK-8 | 7 days |  | 4.1 µM
Cc1ccc(-c2cc(C(F)(F)F)nn2-c2ccc(S(N)(=O)=O)cc2)cc1 | RAW264.7 | NO release | inhibitor | Griess | 24 h | LPS-stimulated | > 20 µM
CC1(C)CCC(CN2CCN(c3ccc(C(=O)NS(=O)(=O)c4ccc(NCC5CCOCC5)c([N+](=O)[O-])c4)c(Oc4cnc5[nH]ccc5c4)c3)CC2)=C(c2ccc(Cl)cc2)C1 | HL-60 | cell growth or viability |  | ATP luminescence | 48 h |  | 3.04 µM
COc1cccc2c1C(=O)c1c(O)c3c(c(O)c1C2=O)C[C@@](O)(C(=O)CO)C[C@@H]3O[C@H]1C[C@H](N)[C@H](O)[C@H](C)O1 | NCI-H1299 | cell growth or viability |  | MTT | 72 h |  | 0.77 µM
COc1cc(NC(=O)c2ccccn2)ccc1S(N)(=O)=O | RAW264.7 | cell growth or viability |  | MTT | 48 h |  | > 100 µM
CCCOc1ccc(/C=C/c2cc(OC)cc(OC)c2-c2cnnn2C(=O)NCCc2ccccc2)cc1 | RAW264.7 | NO release | inhibitor | Griess | 24 h | LPS-stimulated | 10.6 µM
COc1cc(NC(=O)c2cccc(I)c2)ccc1S(N)(=O)=O | RAW264.7 | cell growth or viability |  | MTT | 48 h |  | > 100 µM
COc1cc2c3c(n(CCCNCCO)c(=O)c2cc1OC)-c1nc2c(cc1C3=O)OCO2 | HL-60 | cell growth or viability |  | MTS | 72 h |  | 0.29 µM
COc1cc(NC(=O)c2cccc(C)c2)ccc1S(N)(=O)=O | RAW264.7 | cell growth or viability |  | MTT | 48 h |  | > 100 µM
COc1ccc(NC(=O)C2=C(C)NC(C)=C(C(=O)Nc3cc(OC)c(Cl)cc3OC)C2c2cccc(Cl)c2)c(OC)c1 (centres unmarked) | Vero | cell growth or viability |  | MTT |  |  | 49.6 µM
